In brackets after ≈: the same amount, converted by molar mass.
Tests used:
Fulvia fulva = experiment: Antifungal activity against Passalora fulva TK5318 at 28 degC measured after 72 hr by microdilution method; assay type: functional; details: TK5318, 72 h
Outline: (§1)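 Fungi were kept on malt agar at 4 °C. Spores were washed off with sterile 0.85% saline containing 0.1% Tween 80 and adjusted to about 1.0×10⁵ per well. Compounds were dissolved in DMSO (1 mg/ml stock) and serially diluted in malt broth with inoculum in 96-well plates, 72 h at 28 °C, for MIC. MFC came from subculture into fresh broth for a further 72 h at 28 °C.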

Aspergillus versicolor = experiment: Antifungal activity against Aspergillus versicolor ATCC 11730 at 28 degC measured after 72 hr by microdilution method; assay type: functional; details: ATCC 11730, 72 h; outline: as §1
Aspergillus flavus = experiment: Antifungal activity against Aspergillus flavus ATCC 9643 at 28 degC measured after 72 hr by microdilution method; assay type: functional; details: ATCC 9643, 72 h; outline: as §1
Aspergillus niger = experiment: Antifungal activity against Aspergillus niger ATCC 6275 at 28 degC measured after 72 hr by microdilution method; assay type: functional; details: ATCC 6275, 72 h; outline: as §1
Trichoderma viride = experiment: Antifungal activity against Hypocrea rufa IAM 5061 at 28 degC measured after 72 hr by microdilution method; assay type: functional; details: IAM 5061, 72 h; outline: as §1
Aspergillus fumigatus = experiment: Antifungal activity against plant isolate Aspergillus fumigatus at 28 degC measured after 72 hr by microdilution method; assay type: functional; outline: as §1
Penicillium ochrochloron = experiment: Antifungal activity against Penicillium ochrochloron ATCC 9112 at 28 degC measured after 72 hr by microdilution method; assay type: functional; details: ATCC 9112, 72 h; outline: as §1
Talaromyces funiculosus = experiment: Antifungal activity against Talaromyces funiculosus ATCC 36839 at 28 degC measured after 72 hr by microdilution method; assay type: functional; details: ATCC 36839, 72 h; outline: as §1
Listeria monocytogenes [1] = experiment: Antibacterial activity against Listeria monocytogenes NCTC 7973 at […] degC measured after 72 hr by microdilution method; assay type: functional; details: NCTC 7973, 72 h
Outline: (§2)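 Bactericidal endpoint: after the 24 h broth microdilution (1.0×10⁴ CFU per well, LB broth, […] °C), wells were serially subcultured into plates of fresh broth and incubated a further 72 h. MBC was the lowest concentration with no visible growth, taken as 99.5% killing of the original inoculum.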

Proteus mirabilis [2] = experiment: Antibacterial activity against Proteus mirabilis at […] degC measured after 72 hr by microdilution method; assay type: functional; outline: as §2
Salmonella typhimurium [3] = experiment: Antibacterial activity against Salmonella enterica subsp. enterica serovar TyphimuriumATCC 13311 at […] degC measured after 72 hr by microdilution method; assay type: functional, Salmonella enterica subsp. enterica serovar Typhimurium; details: ATCC 13311, 72 h; outline: as §2
Pseudomonas aeruginosa [4] = experiment: Antibacterial activity against Pseudomonas aeruginosa ATCC 27853 at […] degC measured after 72 hr by microdilution method; assay type: functional; details: ATCC 27853, 72 h; outline: as §2
Escherichia coli [5] = experiment: Antibacterial activity against Escherichia coli ATCC 35210 at […] degC measured after 72 hr by microdilution method; assay type: functional; details: ATCC 35210, 72 h; outline: as §2
Staphylococcus aureus [6] = experiment: Antibacterial activity against Staphylococcus aureus ATCC 6538 at […] degC measured after 72 hr by microdilution method; assay type: functional; details: ATCC 6538, 72 h; outline: as §2
Micrococcus flavus [7] = experiment: Antibacterial activity against Micrococcus flavus ATCC 10240 at […] degC measured after 72 hr by microdilution method; assay type: functional; details: ATCC 10240, 72 h; outline: as §2
Bacillus cereus [8] = experiment: Antibacterial activity against clinical isolate Bacillus cereus at […] degC measured after 72 hr by microdilution method; assay type: functional; outline: as §2
Listeria monocytogenes [9] = experiment: Antibacterial activity against Listeria monocytogenes NCTC 7973 at […] degC measured after 24 hr by microdilution method; assay type: functional; details: NCTC 7973, 24 h
Outline: (§3)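 Bacteria suspended in sterile saline at 1.0×10⁵ CFU/ml and added at 1.0×10⁴ CFU per well to LB broth with compound (1 mg/ml) in 96-well plates. Incubated 24 h at […] °C. MIC was the lowest concentration without visible growth under a binocular microscope. OD 655 nm was read against a blank and a positive control.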

Salmonella typhimurium [10] = experiment: Antibacterial activity against Salmonella enterica subsp. enterica serovar Typhimurium ATCC 13311 at […] degC measured after 24 hr by microdilution method; assay type: functional; details: ATCC 13311, 24 h; outline: as §3
Pseudomonas aeruginosa [11] = experiment: Antibacterial activity against Pseudomonas aeruginosa ATCC 27853 at […] degC measured after 24 hr by microdilution method; assay type: functional; details: ATCC 27853, 24 h; outline: as §3
Proteus mirabilis [12] = experiment: Antibacterial activity against Proteus mirabilis at […] degC measured after 24 hr by microdilution method; assay type: functional; outline: as §3
Escherichia coli [13] = experiment: Antibacterial activity against Escherichia coli ATCC 35210 at […] degC measured after 24 hr by microdilution method; assay type: functional; details: ATCC 35210, 24 h; outline: as §3
Staphylococcus aureus [14] = experiment: Antibacterial activity against Staphylococcus aureus ATCC 6538 at […] degC measured after 24 hr by microdilution method; assay type: functional; details: ATCC 6538, 24 h; outline: as §3
Bacillus cereus [15] = experiment: Antibacterial activity against clinical isolate Bacillus cereus at […] degC measured after 24 hr by microdilution method; assay type: functional; outline: as §3
Micrococcus flavus [16] = experiment: Antibacterial activity against Micrococcus flavus ATCC 10240 at […] degC measured after 24 hr by microdilution method; assay type: functional; details: ATCC 10240, 24 h; outline: as §3

SMILES	MFC (Fulvia fulva) [µM]	MIC (Fulvia fulva) [µM]	MFC (Aspergillus versicolor) [µM]	MIC (Aspergillus versicolor) [µM]	MFC (Aspergillus flavus) [µM]	MIC (Aspergillus flavus) [µM]	MFC (Aspergillus niger) [µM]	MIC (Aspergillus niger) [µM]	MFC (Trichoderma viride) [µM]	MIC (Trichoderma viride) [µM]	MFC (Aspergillus fumigatus) [µM]	MIC (Aspergillus fumigatus) [µM]	MFC (Penicillium ochrochloron) [µM]	MIC (Penicillium ochrochloron) [µM]	MFC (Talaromyces funiculosus) [µM]	MIC (Talaromyces funiculosus) [µM]	MBC (Listeria monocytogenes [1]) [µM]	MBC (Proteus mirabilis [2]) [µM]	MBC (Salmonella typhimurium [3]) [µM]	MBC (Pseudomonas aeruginosa [4]) [µM]	other results
COc1cc(Cc2nnc(Nc3ccc([N+](=O)[O-])cc3)s2)c(S(=O)(=O)N2CCCCC2)cc1OC	19.3 (≈ 10 µg/mL)	9.7 (≈ 5.04 µg/mL)	38.6 (≈ 20.1 µg/mL)	19.3 (≈ 10 µg/mL)	38.6 (≈ 20.1 µg/mL)	19.3 (≈ 10 µg/mL)	38.6 (≈ 20.1 µg/mL)	19.3 (≈ 10 µg/mL)	19.3 (≈ 10 µg/mL)	9.7 (≈ 5.04 µg/mL)	38.6 (≈ 20.1 µg/mL)	19.3 (≈ 10 µg/mL)	38.6 (≈ 20.1 µg/mL)	19.3 (≈ 10 µg/mL)	38.6 (≈ 20.1 µg/mL)	19.3 (≈ 10 µg/mL)	77.2 (≈ 40.1 µg/mL)	77.2 (≈ 40.1 µg/mL)	19.3 (≈ 10 µg/mL)	19.3 (≈ 10 µg/mL)	MBC (Escherichia coli [5]): 38.6 µM (≈ 20.1 µg/mL); MBC (Staphylococcus aureus [6]): 77.2 µM (≈ 40.1 µg/mL); MBC (Micrococcus flavus [7]): 38.6 µM (≈ 20.1 µg/mL); MBC (Bacillus cereus [8]): 38.6 µM (≈ 20.1 µg/mL); MIC (Listeria monocytogenes [9]): 19.3 µM (≈ 10 µg/mL); MIC (Salmonella typhimurium [10]): 9.7 µM (≈ 5.04 µg/mL); MIC (Pseudomonas aeruginosa [11]): 9.7 µM (≈ 5.04 µg/mL); MIC (Proteus mirabilis [12]): 38.6 µM (≈ 20.1 µg/mL); MIC (Escherichia coli [13]): 19.3 µM (≈ 10 µg/mL); MIC (Staphylococcus aureus [14]): 38.6 µM (≈ 20.1 µg/mL); MIC (Bacillus cereus [15]): 19.3 µM (≈ 10 µg/mL); MIC (Micrococcus flavus [16]): 19.3 µM (≈ 10 µg/mL)
COc1cc(Cc2nnc(Nc3ccc(C(F)(F)F)cc3)s2)c(S(=O)(=O)N2CCCCC2)cc1OC	18.4 (≈ 9.98 µg/mL)	9.2 (≈ 4.99 µg/mL)	18.4 (≈ 9.98 µg/mL)	9.2 (≈ 4.99 µg/mL)	36.8 (≈ 20 µg/mL)	18.4 (≈ 9.98 µg/mL)	36.8 (≈ 20 µg/mL)	18.4 (≈ 9.98 µg/mL)	18.4 (≈ 9.98 µg/mL)	9.2 (≈ 4.99 µg/mL)	36.8 (≈ 20 µg/mL)	9.2 (≈ 4.99 µg/mL)	36.8 (≈ 20 µg/mL)	18.4 (≈ 9.98 µg/mL)	18.4 (≈ 9.98 µg/mL)	9.2 (≈ 4.99 µg/mL)	73.6 (≈ 39.9 µg/mL)	73.6 (≈ 39.9 µg/mL)	18.4 (≈ 9.98 µg/mL)	18.4 (≈ 9.98 µg/mL)	MBC (Escherichia coli [5]): 36.8 µM (≈ 20 µg/mL); MBC (Staphylococcus aureus [6]): 36.8 µM (≈ 20 µg/mL); MBC (Micrococcus flavus [7]): 18.4 µM (≈ 9.98 µg/mL); MBC (Bacillus cereus [8]): 18.4 µM (≈ 9.98 µg/mL); MIC (Listeria monocytogenes [9]): 18.4 µM (≈ 9.98 µg/mL); MIC (Salmonella typhimurium [10]): 9.2 µM (≈ 4.99 µg/mL); MIC (Pseudomonas aeruginosa [11]): 9.2 µM (≈ 4.99 µg/mL); MIC (Proteus mirabilis [12]): 36.8 µM (≈ 20 µg/mL); MIC (Escherichia coli [13]): 18.4 µM (≈ 9.98 µg/mL); MIC (Staphylococcus aureus [14]): 18.4 µM (≈ 9.98 µg/mL); MIC (Bacillus cereus [15]): 9.2 µM (≈ 4.99 µg/mL); MIC (Micrococcus flavus [16]): 9.2 µM (≈ 4.99 µg/mL)
COc1cc(Cc2nnc(Nc3ccc(Cl)cc3)s2)c(S(=O)(=O)N2CCN(C)CC2)cc1OC	19.1 (≈ 10 µg/mL)	9.6 (≈ 5.03 µg/mL)	38.2 (≈ 20 µg/mL)	38.2 (≈ 20 µg/mL)	38.2 (≈ 20 µg/mL)	19.1 (≈ 10 µg/mL)	38.2 (≈ 20 µg/mL)	19.1 (≈ 10 µg/mL)	19.1 (≈ 10 µg/mL)	9.6 (≈ 5.03 µg/mL)	38.2 (≈ 20 µg/mL)	9.6 (≈ 5.03 µg/mL)	38.2 (≈ 20 µg/mL)	19.1 (≈ 10 µg/mL)	38.2 (≈ 20 µg/mL)	19.1 (≈ 10 µg/mL)	76.4 (≈ 40 µg/mL)	76.4 (≈ 40 µg/mL)	38.2 (≈ 20 µg/mL)	76.4 (≈ 40 µg/mL)	MBC (Escherichia coli [5]): 76.4 µM (≈ 40 µg/mL); MBC (Staphylococcus aureus [6]): 76.4 µM (≈ 40 µg/mL); MBC (Micrococcus flavus [7]): 19.1 µM (≈ 10 µg/mL); MBC (Bacillus cereus [8]): 38.2 µM (≈ 20 µg/mL); MIC (Listeria monocytogenes [9]): 19.1 µM (≈ 10 µg/mL); MIC (Salmonella typhimurium [10]): 9.6 µM (≈ 5.03 µg/mL); MIC (Pseudomonas aeruginosa [11]): 19.1 µM (≈ 10 µg/mL); MIC (Proteus mirabilis [12]): 38.2 µM (≈ 20 µg/mL); MIC (Escherichia coli [13]): 19.1 µM (≈ 10 µg/mL); MIC (Staphylococcus aureus [14]): 38.2 µM (≈ 20 µg/mL); MIC (Bacillus cereus [15]): 19.1 µM (≈ 10 µg/mL); MIC (Micrococcus flavus [16]): 9.6 µM (≈ 5.03 µg/mL)
